Reference: ChEMBL document CHEMBL2169868, “Flavone-based novel antidiabetic and antidyslipidemic agents” (J Med Chem, 2012)

Tests used:
[1] = Cmax in Sprague-Dawley rat at 2.5 mg/kg, iv by LC-MS/MS method; format: ADME, organism-based; parameters: dose 2.5 mg/kg, route intravenous; conditions: in vivo
Summary of the method: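 Male Sprague−Dawley rats given a single 2.5 mg/kg iv dose; one formulation was DMF/PG/water (2:4:4), 0.2 μ filtered. Blood drawn from 0.08 to 48 h. Plasma assayed by LC-MS/MS with linear range 0.78−400 ng/mL.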

[2] = system: Mus musculus; test: Antihyperglycemic activity in diabetic C57BL/KsJ db/db mouse model assessed as reduction in hyperglycemia at 25 mg/kg, po qd for 10 days; format: functional; parameters: scale not given: the % may be the effect or the level left
Summary of the method: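 db/db mice (C57BL/KsJ, 12−18 weeks, 40−50 g, glucose 200−350 mg/dL), housed at 23 ± 2.0 °C on a 12 h light cycle. Oral dosing daily for 10 days. Blood glucose checked each morning through day 9. Body weight recorded daily from day 1 to day 10. Mean % change versus vehicle, 5 mice per group; Student t test.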

[3] = system: Mus musculus; test: Antidiabetic activity in diabetic C57BL/KsJ db/db mouse model assessed as reduction in postprandial glucose level in hyperglycemia at 25 mg/kg, po measured 2 hrs post dose; format: functional; parameters: scale not given: the % may be the effect or the level left
Summary of the method: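 db/db mice (C57BL/KsJ, 12−18 weeks, 40−50 g; selected by glucose 200−350 mg/dL) dosed orally daily for 10 consecutive days at 1, 3, 10, 25 or 50 mg/kg; postprandial blood glucose profile recorded on day 6 with food access interrupted; mean % change versus vehicle in 5 animals per group; Student t test.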

[4] = system: Mus musculus; test: Antidiabetic activity in diabetic C57BL/KsJ db/db mouse model assessed as reduction in postprandial glucose level in hyperglycemia at 50 mg/kg, po measured 2 hrs post dose; parameters: scale not given: the % may be the effect or the level left
[5] = system: Rattus norvegicus; test: Volume of distribution in Sprague-Dawley rat at 25 mg/kg, po by LC-MS/MS method; format: ADME, organism-based; parameters: dose 25 mg/kg, route oral; conditions: in vivo
Summary of the method: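 Male Sprague−Dawley rats given a single 25 mg/kg oral dose (aqueous 0.5% methyl cellulose suspension for one compound). Blood drawn from 0.08 to 48 h. LC-MS/MS, linear range 0.78−400 ng/mL.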

[6] = system: Mus musculus; test: Antidyslipidemic activity in diabetic C57BL/KsJ db/db mouse model assessed as increase in plasma HDL-cholesterol level at 25 mg/kg, po qd for 10 days; format: functional
Summary of the method: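 db/db mice (blood glucose 200−350, TG 170−250, cholesterol 170−250, HDL-C 32−40 mg/dL) dosed orally at 25 mg/kg daily for 10 days; retro-orbital blood taken on day 11 for plasma TG, cholesterol and HDL-C (and HDL-C/CHOL ratio); mean % change versus vehicle control, 5 mice per group; Student t test.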

[7] = system: Syrian golden hamster; test: Antidyslipidemic activity in high fructose and high-fat diet fed dyslipidemic Syrian golden hamster model assessed as reduction in LDL-cholesterol level at 30 mg/kg/day, po for 7 day, po; format: functional, Mesocricetus auratus; parameters: scale not given: the % may be the effect or the level left
Summary of the method: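 Syrian golden hamsters fed high-fructose high-fat diet; oral dosing in 1% gum acacia at 10, 30, 100 mg/kg (or 25 mg/kg) for 7 days, sham control given vehicle; plasma TG, cholesterol, LDL-C, HDL-C, glycerol and NEFA (kits), lipoprotein lipase activity and body weight; % change versus HFD control, six hamsters per group.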

[8] = system: Mus musculus; test: Antidiabetic activity in diabetic C57BL/KsJ db/db mouse model assessed as improvement in glucose tolerance in hyperglycemia at 10 mg/kg, po measured 2 hrs post dose; format: functional

## CC(C)(C)NC[C@H](O)COc1ccc2c(=O)cc(-c3cc(OCc4ccccc4)cc(OCc4ccccc4)c3)oc2c1
[1]
  Cmax: 523 ng/mL
[2]
  Activity: 55.4%
[3]
  Activity: 38.3%
[4]
  Activity: 39.1%
[5]
  Vd: 107.41 L/kg
[6]
  Activity: 33.2%
[7]
  Activity: 34.6%
[8]
  Activity: 39.9%
